Tests used:
[1] = biological target: Delta-type opioid receptor (Rattus norvegicus, UniProt P33533); test: Displacement of [3H]DSLET from delta opioid receptor in rat brain membrane; format: cell membranes
Mu-type opioid receptor = Mu-type opioid receptor (Rattus norvegicus, UniProt P33535); test: Displacement of [3H]DAMGO from mu opioid receptor in rat brain membrane; format: cell membranes
[2] = biological target: Kappa-type opioid receptor (Cavia porcellus, UniProt P41144); test: Displacement of [3H]U-69593 from kappa opioid receptor in guinea pig brain membrane; format: cell membranes
[3] = Ratio of Ke for guinea pig mu opioid receptor to Ke for mouse delta opioid receptor
[4] = biological target: Mu-type opioid receptor (Cavia porcellus) (UniProt P97266); test: Activity at mu opioid receptor assessed as antagonizing effect against TAPP by GPI assay; format: functional
How it was run: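 Antagonism of the µ agonist TAPP measured in guinea pig ileum (GPI) preparation; Ke determined, reported as mean of three to six determinations.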

[5] = biological target: Kappa-type opioid receptor (Cavia porcellus) (UniProt P41144); test: Activity at kappa opioid receptor assessed as antagonizing effect against U50,488 by GPI assay; format: functional
How it was run: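 Antagonism of the κ agonist U50,488 measured in guinea pig ileum (GPI) preparation; Ke determined, reported as mean of three to six determinations.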

[6] = biological target: Opioid receptors; mu & delta (Rattus norvegicus) (UniProt P33533+P33535); test: Selectivity for mu opioid receptor over delta receptor; format: protein assay
[7] = Selectivity for rat mu opioid receptor over guinea pig kappa opioid receptor
[8] = biological target: Delta-type opioid receptor (Mus musculus) (UniProt P32300); test: Activity at delta opioid receptor assessed as antagonizing effect against DPDPE by MVD assay; format: functional
How it was run: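 Antagonism at δ receptors measured in mouse vas deferens (MVD) preparation; Ke determined, reported as mean of three to six determinations.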

[9] = biological target: Opioid receptor (mu and kappa) (Cavia porcellus) (UniProt P41144+P97266); test: Ratio of Ke for mu opioid receptor to Ke for kappa opioid receptor; format: protein assay
Sequence of Opioid receptor (mu and kappa) (Cavia porcellus) (P41144 whole entry, looked up): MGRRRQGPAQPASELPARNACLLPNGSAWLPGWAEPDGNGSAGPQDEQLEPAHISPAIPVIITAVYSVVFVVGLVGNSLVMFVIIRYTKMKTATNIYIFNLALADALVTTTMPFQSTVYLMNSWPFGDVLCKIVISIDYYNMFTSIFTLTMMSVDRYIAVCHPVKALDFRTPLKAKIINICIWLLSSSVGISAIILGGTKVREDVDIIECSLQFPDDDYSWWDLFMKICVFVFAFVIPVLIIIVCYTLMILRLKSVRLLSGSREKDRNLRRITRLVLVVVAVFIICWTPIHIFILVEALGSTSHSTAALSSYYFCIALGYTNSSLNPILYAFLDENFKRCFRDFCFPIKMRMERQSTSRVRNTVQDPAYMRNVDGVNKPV
Sequence of Opioid receptor (mu and kappa) (Cavia porcellus) (P97266 whole entry, looked up): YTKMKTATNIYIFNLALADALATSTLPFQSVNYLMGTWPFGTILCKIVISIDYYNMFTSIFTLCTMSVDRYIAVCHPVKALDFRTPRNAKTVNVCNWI

Sequence of Kappa-type opioid receptor (P41144 whole entry): as the sequence (P41144 whole entry, looked up) above
Sequence of Delta-type opioid receptor (P33533 whole entry): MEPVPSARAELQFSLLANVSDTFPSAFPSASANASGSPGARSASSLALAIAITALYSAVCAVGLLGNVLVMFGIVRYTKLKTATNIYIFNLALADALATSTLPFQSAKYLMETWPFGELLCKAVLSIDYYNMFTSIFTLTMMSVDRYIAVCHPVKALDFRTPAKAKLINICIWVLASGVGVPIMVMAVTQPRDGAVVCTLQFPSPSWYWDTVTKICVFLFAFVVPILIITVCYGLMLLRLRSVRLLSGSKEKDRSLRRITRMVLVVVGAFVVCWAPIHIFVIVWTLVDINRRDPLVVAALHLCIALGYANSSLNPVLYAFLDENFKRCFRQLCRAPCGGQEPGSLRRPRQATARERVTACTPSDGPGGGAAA
Sequence of Mu-type opioid receptor (P33535 whole entry): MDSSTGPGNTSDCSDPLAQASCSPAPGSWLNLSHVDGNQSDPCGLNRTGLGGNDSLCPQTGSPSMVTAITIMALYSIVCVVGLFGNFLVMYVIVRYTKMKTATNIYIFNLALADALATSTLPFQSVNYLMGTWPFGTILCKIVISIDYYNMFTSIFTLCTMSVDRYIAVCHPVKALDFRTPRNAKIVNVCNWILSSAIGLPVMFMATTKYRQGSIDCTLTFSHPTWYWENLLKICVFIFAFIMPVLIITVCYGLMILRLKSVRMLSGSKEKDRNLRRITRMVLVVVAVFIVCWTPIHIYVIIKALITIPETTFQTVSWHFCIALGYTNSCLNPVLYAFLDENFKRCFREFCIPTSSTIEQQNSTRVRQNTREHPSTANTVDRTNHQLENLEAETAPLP
Sequence of Mu-type opioid receptor (Cavia porcellus) (P97266 whole entry): as the sequence (P97266 whole entry, looked up) above
Sequence of Kappa-type opioid receptor (Cavia porcellus) (P41144 whole entry): as the sequence (P41144 whole entry, looked up) above
Sequence of Opioid receptors; mu & delta (Rattus norvegicus) (P33533 whole entry, looked up): as the sequence (P33533 whole entry) above
Sequence of Opioid receptors; mu & delta (Rattus norvegicus) (P33535 whole entry, looked up): as the sequence (P33535 whole entry) above
Sequence of Delta-type opioid receptor (Mus musculus) (P32300 whole entry): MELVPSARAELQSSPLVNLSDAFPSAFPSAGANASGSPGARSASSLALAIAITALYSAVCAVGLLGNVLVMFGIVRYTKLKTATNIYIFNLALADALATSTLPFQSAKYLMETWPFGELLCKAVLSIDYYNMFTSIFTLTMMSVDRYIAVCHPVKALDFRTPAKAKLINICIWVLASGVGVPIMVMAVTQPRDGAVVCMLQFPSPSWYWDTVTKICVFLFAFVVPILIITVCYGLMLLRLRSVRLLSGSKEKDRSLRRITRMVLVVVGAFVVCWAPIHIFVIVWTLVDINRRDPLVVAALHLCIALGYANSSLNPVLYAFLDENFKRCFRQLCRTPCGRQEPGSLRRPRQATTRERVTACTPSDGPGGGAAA

Row | Compound | Ki [1] | Ki (Mu-type opioid receptor) | Ki [2] | Ratio Ke [3] | Ke [4] | Ke [5] | Ratio Ki [6] | Ratio Ki [7] | Ke [8] | Ratio Ke [9]
1 | CC[C@H](C)[C@H](NC(=O)[C@H](CCCNC(=N)N)NC(=O)[C@H](CCCNC(=N)N)NC(=O)[C@H](CC(C)C)NC(=O)[C@H](Cc1ccccc1)NC(=O)CNC(=O)CNC(=O)CCc1c(C)cc(C(N)=O)cc1C)C(=O)N[C@@H](CCCNC(=N)N)C(=O)N1CCC[C@H]1C(=O)N[C@@H](CCCCN)C(N)=O | 129 nM | 44.9 nM | 32 nM |  |  |  |  |  |  | 
2 | Cc1cc(C(N)=O)cc(C)c1CCC(=O)NC1CSSCC(C(N)=O)NC(=O)[C@H](Cc2ccc([N+](=O)[O-])cc2)NC(=O)CNC1=O (stereo in doubt) | 25.8 nM | 2.84 nM | 980 nM | 45 | 3.92 nM | 74.1 nM | 9 | 345 | 176 nM | 19
3 | Cc1cc(O)cc(C)c1CCC(=O)NC1CSSCC(C(N)=O)NC(=O)[C@H](Cc2ccc([N+](=O)[O-])cc2)NC(=O)CNC1=O (stereo in doubt) | 11.6 nM | 4.79 nM | 299 nM | 17 | 3.68 nM | 22.6 nM | 2 | 62 | 63.3 nM | 6

From ChEMBL document CHEMBL1146183, “Replacement of the N-terminal tyrosine residue in opioid peptides with 3-(2,6-dimethyl-4-carbamoylphenyl)propanoic acid (Dcp) results in novel opioid antagonists” (J Med Chem, 2006)
